Source: ChEMBL document CHEMBL2331524, “Potent proteasome inhibitors derived from the unnatural cis-cyclopropane isomer of Belactosin A: synthesis, biological activity, and mode of action” (J Med Chem, 2013)
Each block holds one molecule with its values, some of them ahead of it. Active and inactive are the calls of the source. No cut-off for these calls is given here.

What was measured:
[1] = target: T1, Proteasome Macropain subunit MB1 (Homo sapiens, UniProt P28074); assay: Inhibition of chymotrypsin-like activity of human 20S proteasome beta 5 subunit using Suc-LLVY-AMC as substrate after 60 mins by fluorescence assay
T1 sequence (P28074 whole entry): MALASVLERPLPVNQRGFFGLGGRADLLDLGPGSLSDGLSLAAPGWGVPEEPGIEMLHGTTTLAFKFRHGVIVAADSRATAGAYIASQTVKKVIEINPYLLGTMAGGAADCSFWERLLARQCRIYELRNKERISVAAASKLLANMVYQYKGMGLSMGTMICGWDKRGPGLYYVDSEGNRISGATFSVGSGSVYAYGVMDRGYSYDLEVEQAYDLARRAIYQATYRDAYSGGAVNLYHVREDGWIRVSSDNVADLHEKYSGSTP

HCT-116 [2] = assay: Inhibition of proteasome in human HCT116 cells assessed as accumulation of p53 by Western blotting analysis; format: cell-based
Procedure, shortened: (§1)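 Cell extracts were immunoblotted for p53, read as a cellular marker of proteasome blockade, and for cleaved PARP, read as an apoptosis marker.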

HCT-116 [3] = assay: Cell cycle arrest in human HCT116 cells assessed as accumulation at G2/M phase after 24 hrs by propidium iodide staining-based flow cytometric analysis; format: functional
HCT-116 [4] = assay: Induction of apoptosis in human HCT116 cells assessed as induction of PARP cleavage by Western blotting analysis; format: functional, cell-based; procedure, shortened: as §1
HCT-116 [5] = assay: Cytotoxicity against human HCT116 cells after 72 hrs by CCK-8 assay; format: functional, cell-based; settings: HCT-116, 72 h
[6] = target: T2, Proteasome Macropain subunit MB1 (Homo sapiens) (UniProt P28074); assay: Irreversible inhibition of chymotrypsin-like activity of human 20S proteasome beta 5 subunit using Suc-LLVY-AMC as substrate incubated for 12 hrs prior to substrate addition followed by compound wash out measured after 1 hr by dialysis method
T2 sequence (whole entry): T1 sequence (P28074 whole entry)

[7] = target: T3, Proteasome subunit beta type-8 (Homo sapiens) (UniProt P28062); assay: Inhibition of chymotrypsin-like activity of human 20S immunoproteasome beta 5 subunit using […] at 0.3 uM incubated for 5 mins prior to […] measured after 1 hr by ELISA
T3 sequence (whole entry): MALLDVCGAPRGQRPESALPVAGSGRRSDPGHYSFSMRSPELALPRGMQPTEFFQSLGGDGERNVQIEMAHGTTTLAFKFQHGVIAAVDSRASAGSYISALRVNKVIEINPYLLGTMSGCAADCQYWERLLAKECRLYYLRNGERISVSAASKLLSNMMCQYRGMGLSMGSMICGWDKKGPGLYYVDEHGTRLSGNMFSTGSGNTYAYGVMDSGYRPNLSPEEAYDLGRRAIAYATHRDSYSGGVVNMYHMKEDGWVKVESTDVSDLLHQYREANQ

[8] = target: T2, Proteasome Macropain subunit MB1 (Homo sapiens); assay: Inhibition of chymotrypsin-like activity of human constitutive 20S proteasome beta 5 subunit using […] at 0.3 uM incubated for 5 mins prior to […] measured after 1 hr by ELISA
[9] = target: T2, Proteasome Macropain subunit MB1 (Homo sapiens); settings: 2.5 uM
[10] = target: T3, Proteasome subunit beta type-8 (Homo sapiens); assay: Inhibition of chymotrypsin-like activity of human 20S immunoproteasome beta 5 subunit using […] at 2.5 uM incubated for 5 mins prior to […] measured after 1 hr by ELISA
[11] = Half life in TEAA buffer at pH 7.4 by HPLC analysis; format: physicochemical
Procedure, shortened: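 Compound incubated in 0.1 M triethylammonium acetate (TEAA) buffer, pH 7.4, at 37 °C. The time course was recorded by HPLC, and the half-life (t1/2) was determined from that time course.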

[12] = target: T2, Proteasome Macropain subunit MB1 (Homo sapiens); assay: Reversible inhibition of chymotrypsin-like activity of human 20S proteasome beta 5 subunit using Suc-LLVY-AMC as substrate incubated for 12 hrs prior to substrate addition followed by compound wash out measured after 1 hr by dialysis method

Structure (SMILES): C=C[C@H](C[C@@H]1C[C@@H]1NC(=O)[C@@H]1OC(=O)[C@H]1[C@@H](C)CC)NC(=O)C(C)(C)C
IC50 [1]: 210 nM

Structure (SMILES): CC(C)C[C@H](NC(=O)[C@H](CCc1ccccc1)NC(=O)CN1CCOCC1)C(=O)N[C@@H](Cc1ccccc1)C(=O)N[C@@H](CC(C)C)C(=O)[C@@]1(C)CO1
inhibition [6]: Active

Structure (SMILES): C=C[C@H](C[C@@H]1C[C@@H]1NC(=O)[C@@H]1OC(=O)[C@H]1[C@@H](C)CC)NC(=O)C(C)C
IC50 [1]: 230 nM

Structure (SMILES): CC[C@H](C)[C@@H]1C(=O)O[C@H]1C(=O)N[C@H]1C[C@H]1C[C@H](NC(=O)[C@H](C)N)C(=O)O [BELACTOSIN A]
IC50 [1]: 1440 nM | inhibition [7]: Active | inhibition [8]: Active

Structure (SMILES): CC(=O)N[C@@H](CSC(=O)[C@]1([C@@H](O)C(C)C)NC(=O)[C@H](C)[C@@H]1O)C(=O)O
inhibition [9]: Active | inhibition [10]: Active

Structure (SMILES): CC[C@H](C)[C@@H]1C(=O)O[C@H]1C(=O)N[C@H]1C[C@H]1C[C@@H](Cc1ccc2ccccc2c1)NC(=O)[C@H](C)NC(=O)OCc1ccccc1
IC50 [1]: 200 nM

Structure (SMILES): CC[C@H](C)[C@@H]1C(=O)O[C@H]1C(=O)N[C@H]1C[C@H]1C[C@@H](CCc1ccccc1)NC(=O)[C@H](C)N
half-life [11]: 600 min

Structure (SMILES): CC[C@H](C)[C@@H]1C(=O)O[C@H]1C(=O)N[C@H]1C[C@H]1C[C@@H](Cc1cccc2ccccc12)NC(=O)[C@H](C)NC(=O)OCc1ccccc1
IC50 [1]: 130 nM

Structure (SMILES): CC(C)[C@H](O)[C@@]12NC(=O)[C@H](C)[C@@H]1OC2=O [OMURALIDE]
half-life [11]: 13 min

Structure (SMILES): CC[C@H](C)[C@@H]1C(=O)O[C@H]1C(=O)N[C@H]1C[C@H]1C[C@@H](CCc1ccccc1)NC(=O)[C@H](C)NC(=O)OCc1ccccc1
inhibition [12]: Active | p53 accumulation (active/inactive) (HCT-116 [2]): Active | Activity (HCT-116 [3]): Active | IC50 [1]: 5.7 nM | inhibition [7]: Active | Activity (HCT-116 [4]): Active | inhibition [8]: Active | IC50 (HCT-116 [5]): 1820 nM

Structure (SMILES): COc1ccc(C[C@H](NC(=O)[C@H](C)NC(=O)CN2CCOCC2)C(=O)N[C@@H](Cc2ccccc2)C(=O)[C@]2(C)CO2)cc1
inhibition [7]: Active | inhibition [8]: Active

Structure (SMILES): C[C@@]12OC(=O)[C@]1([C@@H](O)[C@@H]1C=CCCC1)NC(=O)[C@@H]2CCCl [MARIZOMIB]
half-life [11]: 56 min

Structure (SMILES): C=C[C@H](C[C@@H]1C[C@@H]1NC(=O)[C@@H]1OC(=O)[C@H]1[C@@H](C)CC)NC(=O)[C@H](C)N
IC50 [1]: 300 nM

Structure (SMILES): C=C[C@H](C[C@@H]1C[C@@H]1NC(=O)[C@@H]1OC(=O)[C@H]1[C@@H](C)CC)NC(=O)[C@H](C)NC(C)=O
IC50 [1]: 230 nM

Structure (SMILES): CC(C)C[C@H](NC(=O)[C@H](Cc1ccccc1)NC(=O)c1cnccn1)B(O)O [BORTEZOMIB]
inhibition [12]: Active | p53 accumulation (active/inactive) (HCT-116 [2]): Active | Activity (HCT-116 [3]): Active | Activity (HCT-116 [4]): Active | IC50 (HCT-116 [5]): 10 nM

The remaining molecules from weak to strong by IC50 [1], led by results:

IC50 [1]: 130 nM
Structure (SMILES): C=C[C@H](C[C@@H]1C[C@@H]1NC(=O)[C@@H]1OC(=O)[C@H]1[C@@H](C)CC)NC(=O)c1ccccc1

IC50 [1]: 90 nM
Structure (SMILES): CC[C@H](C)[C@@H]1C(=O)O[C@H]1C(=O)N[C@H]1C[C@H]1C[C@H](NC(=O)[C@H](C)NC(=O)OCc1ccccc1)c1ccccc1

IC50 [1]: 79 nM
Structure (SMILES): C=C[C@H](C[C@@H]1C[C@@H]1NC(=O)[C@@H]1OC(=O)[C@H]1[C@@H](C)CC)NC(=O)[C@H](C)NC(=O)c1ccccc1

IC50 [1]: 77 nM
Structure (SMILES): C=C[C@H](C[C@@H]1C[C@@H]1NC(=O)[C@@H]1OC(=O)[C@H]1[C@@H](C)CC)NC(=O)[C@H](C)NC(=O)OC(C)(C)C

IC50 [1]: 63 nM
Structure (SMILES): CC[C@H](C)[C@@H]1C(=O)O[C@H]1C(=O)N[C@H]1C[C@H]1C[C@@H](CCc1cccc2ccccc12)NC(=O)[C@H](C)NC(=O)OCc1ccccc1

IC50 [1]: 60 nM
Structure (SMILES): C=C[C@H](C[C@@H]1C[C@@H]1NC(=O)[C@@H]1OC(=O)[C@H]1[C@@H](C)CC)NC(=O)c1ccc2ccccc2c1
p53 accumulation (active/inactive) (HCT-116 [2]): Active | Activity (HCT-116 [3]): Active | Activity (HCT-116 [4]): Active | IC50 (HCT-116 [5]): 11200 nM

IC50 [1]: 57 nM
Structure (SMILES): C=C[C@H](C[C@@H]1C[C@@H]1NC(=O)[C@@H]1OC(=O)[C@H]1[C@@H](C)CC)NC(=O)[C@@H](C)NC(=O)OCc1ccccc1

IC50 [1]: 49 nM
Structure (SMILES): C=C[C@H](C[C@@H]1C[C@@H]1NC(=O)[C@@H]1OC(=O)[C@H]1[C@@H](C)CC)NC(=O)[C@H](C)NC(=O)OCc1ccccc1
Activity (HCT-116 [3]): Active | IC50 (HCT-116 [5]): 910 nM

IC50 [1]: 47 nM
Structure (SMILES): C=C[C@H](C[C@@H]1C[C@@H]1NC(=O)[C@@H]1OC(=O)[C@H]1[C@@H](C)CC)NC(=O)[C@H](CC(C)C)NC(=O)OCc1ccccc1

IC50 [1]: 41 nM
Structure (SMILES): C=C[C@H](C[C@@H]1C[C@@H]1NC(=O)[C@@H]1OC(=O)[C@H]1[C@@H](C)CC)NC(=O)CNC(=O)OCc1ccccc1

IC50 [1]: 38 nM
Structure (SMILES): CC[C@H](C[C@@H]1C[C@@H]1NC(=O)[C@@H]1OC(=O)[C@H]1[C@@H](C)CC)NC(=O)[C@H](C)NC(=O)OCc1ccccc1

IC50 [1]: 35 nM
Structure (SMILES): CC[C@H](C)[C@@H]1C(=O)O[C@H]1C(=O)N[C@H]1C[C@H]1C[C@@H](CCCc1ccccc1)NC(=O)[C@H](C)NC(=O)OCc1ccccc1

IC50 [1]: 33 nM
Structure (SMILES): CC[C@H](C)[C@@H]1C(=O)O[C@H]1C(=O)N[C@H]1C[C@H]1C[C@@H](CCc1ccccc1)NC(=O)c1ccc2ccccc2c1

IC50 [1]: 30 nM
Structure (SMILES): C=C[C@H](C[C@@H]1C[C@@H]1NC(=O)[C@@H]1OC(=O)[C@H]1[C@@H](C)CC)NC(=O)[C@H](Cc1ccccc1)NC(=O)OCc1ccccc1
p53 accumulation (active/inactive) (HCT-116 [2]): Active | Activity (HCT-116 [3]): Active | Activity (HCT-116 [4]): Active | IC50 (HCT-116 [5]): 4160 nM

IC50 [1]: 29 nM
Structure (SMILES): CC[C@H](C)[C@@H]1C(=O)O[C@H]1C(=O)N[C@H]1C[C@H]1C[C@@H](CCc1ccc2ccccc2c1)NC(=O)[C@H](C)NC(=O)OCc1ccccc1

IC50 [1]: 28 nM
Structure (SMILES): C=C[C@H](C[C@@H]1C[C@@H]1NC(=O)[C@@H]1OC(=O)[C@H]1[C@@H](C)CC)NC(=O)[C@H](Cc1c[nH]c2ccccc12)NC(=O)OCc1ccccc1

IC50 [1]: 25 nM
Structure (SMILES): C=C[C@H](C[C@@H]1C[C@@H]1NC(=O)[C@@H]1OC(=O)[C@H]1[C@@H](C)CC)NC(=O)[C@H](C)NC(=O)c1ccc2ccccc2c1
p53 accumulation (active/inactive) (HCT-116 [2]): Active | Activity (HCT-116 [3]): Active | Activity (HCT-116 [4]): Active | IC50 (HCT-116 [5]): 2610 nM

IC50 [1]: 14 nM
Structure (SMILES): CC[C@H](C)[C@@H]1C(=O)O[C@H]1C(=O)N[C@H]1C[C@H]1C[C@@H](Cc1ccccc1)NC(=O)[C@H](C)NC(=O)OCc1ccccc1

IC50 [1]: 10 nM
Structure (SMILES): CC[C@H](C)[C@@H]1C(=O)O[C@H]1C(=O)N[C@H]1C[C@H]1C[C@@H](CCc1ccccc1)NC(=O)[C@H](C)NC(=O)c1ccc2ccccc2c1
p53 accumulation (active/inactive) (HCT-116 [2]): Active | Activity (HCT-116 [3]): Active | Activity (HCT-116 [4]): Active | IC50 (HCT-116 [5]): 790 nM
